Laboratory results from ChEMBL document CHEMBL4428066, “Small Molecule Reversible Inhibitors of Bruton's Tyrosine Kinase (BTK): Structure-Activity Relationships Leading to the Identification of 7-(2-Hydroxypropan-2-yl)-4-[2-methyl-3-(4-oxo-3,4-dihydroquinazolin-3-yl)phenyl]-9H-carbazole-1-carboxamide (BMS-935177)” (J Med Chem, 2016).
Values after ≈ are worked out from the molar mass of the structure shown. Active and inactive are the calls of the source. The rule behind the calls is not given here.

Key:
[1] = Plasma clearance in Sprague-Dawley rat at 2 mg/kg, iv through bolus administration by LC/MS/MS analysis; type: ADME, organism-based
Salmonella typhimurium = assay: Mutagenic activity in Salmonella typhimurium by AMES test; type: toxicity, organism-based; conditions: salmonella enterica subsp. enterica serovar typhimurium
[2] = AUC in Sprague-Dawley rat plasma at 5 mg/kg, administered through oral gavage by LC/MS/MS analysis; type: ADME, organism-based
[3] = target: Cytoplasmic tyrosine-protein kinase BMX (Homo sapiens, UniProt P51813); assay: Inhibition of full length human BMX expressed in bacterial system
Cytoplasmic tyrosine-protein kinase BMX, sequence (P51813 whole entry): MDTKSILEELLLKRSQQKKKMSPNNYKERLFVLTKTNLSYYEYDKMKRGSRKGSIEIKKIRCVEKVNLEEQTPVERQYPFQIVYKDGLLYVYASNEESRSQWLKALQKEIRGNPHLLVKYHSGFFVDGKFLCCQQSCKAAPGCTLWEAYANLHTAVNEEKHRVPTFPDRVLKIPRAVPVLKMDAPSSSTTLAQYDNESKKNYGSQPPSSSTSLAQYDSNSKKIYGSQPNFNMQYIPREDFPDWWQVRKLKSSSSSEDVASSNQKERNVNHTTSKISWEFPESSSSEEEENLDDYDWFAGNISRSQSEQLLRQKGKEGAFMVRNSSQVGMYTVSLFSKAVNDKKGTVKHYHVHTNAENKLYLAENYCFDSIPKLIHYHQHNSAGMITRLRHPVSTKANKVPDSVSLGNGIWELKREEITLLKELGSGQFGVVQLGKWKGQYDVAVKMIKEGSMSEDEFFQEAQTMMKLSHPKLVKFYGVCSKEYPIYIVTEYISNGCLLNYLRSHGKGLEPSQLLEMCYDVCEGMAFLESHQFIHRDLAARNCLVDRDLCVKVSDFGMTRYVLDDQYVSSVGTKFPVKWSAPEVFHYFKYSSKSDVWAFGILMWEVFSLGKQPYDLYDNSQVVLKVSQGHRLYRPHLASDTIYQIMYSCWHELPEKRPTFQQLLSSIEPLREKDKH

Mus musculus [4] = assay: Antiarthritic activity in DBA/1 mouse model of collagen-induced arthritis inflammation assessed as presence of presence of recognizable small individual bones at foot and ankle at 20 mg/kg, po dosed daily beginning on day of primary immunization by microcomputed tomography imaging analysis; type: functional, organism-based
[5] = Plasma clearance in cynomolgus monkey at 2 mg/kg, iv through bolus administration after 0.167 to 48 hrs by LC/MS/MS analysis; type: ADME, organism-based, Macaca fascicularis
[6] = target: Tyrosine-protein kinase JAK2 (Homo sapiens, UniProt O60674); assay: Inhibition of partial length human JAK2 expressed in bacterial system
Mus musculus [7] = assay: Antiarthritic activity in DBA/1 mouse model of collagen-induced arthritis inflammation assessed as protection against pitting dosed daily and orally beginning on day of primary immunization by microcomputed tomography imaging analysis; type: functional, organism-based
[8] = Solubility of the compound in fed state simulated intestinal fluid; type: physicochemical
Mus musculus [9] = assay: Time required for plasma concentration to reach above in vitro BCR-stimulated CD69 expression IC50 in Balb/C mouse KLH antibody response model at 5 to 45 mg/kg, po qd for 14 days; type: ADME, organism-based; conditions: in vivo, 336 h
Mus musculus [10] = assay: Antiarthritic activity in DBA/1 mouse model of collagen-induced arthritis inflammation assessed reduction in disease severity at 10 mg/kg, po dosing daily starting on day of primary immunization; type: functional; parameters: scale not given: the % may be the effect or the level left
Mus musculus [11] = assay: Antiarthritic activity in Balb/C mouse model of anti-collagen antibody-induced arthritis assessed as reduction in paw clinical scores at 30 mg/kg, po dosed daily for 3 days followed by LPS challenge; type: functional, organism-based
Cytochrome P450 3A4 = Cytochrome P450 3A4 (Homo sapiens, UniProt P08684); assay: Inhibition of human liver microsomes CYP3A4 after 30 mins in presence of NADPH; type: ADME
Cytochrome P450 3A4, sequence (P08684 whole entry): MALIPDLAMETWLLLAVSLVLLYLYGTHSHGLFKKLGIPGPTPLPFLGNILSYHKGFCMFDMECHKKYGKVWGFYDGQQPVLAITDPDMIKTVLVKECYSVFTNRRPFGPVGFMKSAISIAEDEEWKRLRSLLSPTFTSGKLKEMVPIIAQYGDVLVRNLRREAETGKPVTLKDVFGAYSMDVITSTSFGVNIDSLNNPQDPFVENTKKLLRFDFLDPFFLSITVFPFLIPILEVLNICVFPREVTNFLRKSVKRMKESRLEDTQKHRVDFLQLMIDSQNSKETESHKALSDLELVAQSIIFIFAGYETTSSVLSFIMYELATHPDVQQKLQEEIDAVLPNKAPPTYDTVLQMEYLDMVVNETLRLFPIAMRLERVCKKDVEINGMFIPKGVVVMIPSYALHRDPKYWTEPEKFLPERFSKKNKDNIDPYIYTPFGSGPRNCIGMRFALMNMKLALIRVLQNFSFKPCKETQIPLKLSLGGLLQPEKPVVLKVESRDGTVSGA

[12] = Volume of distribution in steady state in Sprague-Dawley rat at 2 mg/kg, iv through bolus administration by LC/MS/MS analysis; type: ADME, organism-based; conditions: in vivo, read-out: Vdss
Mus musculus [13] = assay: Antiarthritic activity in DBA/1 mouse model of collagen-induced arthritis inflammation assessed as inhibition of bone resorption end points dosed daily and orally beginning on day of primary immunization by micro-CT analysis; type: functional, organism-based
Mus musculus [14] = assay: Antiarthritic activity in Balb/C mouse model of anti-collagen antibody-induced arthritis assessed as reduction in paw clinical scores at dosed orally daily for 3 days followed by LPS challenge; type: functional, organism-based
[15] = Tmax in Beagle dog plasma at 2 mg/kg, administered through oral gavage after 0.25 to 48 hrs by LC/MS/MS analysis; type: ADME, organism-based, Canis lupus familiaris
[16] = target: Tyrosine-protein kinase Lyn (Homo sapiens, UniProt P07948); assay: Inhibition of partial length human LYN expressed in bacterial system
[17] = Plasma clearance in mouse at 2 mg/kg, iv through bolus administration after 0.05 to 24 hrs by LC/MS/MS analysis; type: ADME, organism-based
Mus musculus [18] = assay: Time required for plasma concentration to reach above in vitro BCR/IgM/IgG-stimulated CD69 expression mouse whole blood IC50 in DBA/1 mouse CIA model at 20 mg/kg administered daily through oral gavage starting on day of primary immunization; type: ADME, organism-based; conditions: in vivo
[19] = Cmax in mouse plasma at 5 mg/kg, administered through oral gavage after 0.25 to 24 hrs by LC/MS/MS analysis; type: ADME, organism-based; parameters: dose 5 mg/kg, route oral
[20] = Protein binding in human serum; type: ADME, cell-free; conditions: read-out: PB (converted)
[21] = target: Tyrosine-protein kinase ITK/TSK (Homo sapiens, UniProt Q08881); assay: Inhibition of partial length human ITK expressed in bacterial system
Tyrosine-protein kinase ITK/TSK, sequence (Q08881 whole entry): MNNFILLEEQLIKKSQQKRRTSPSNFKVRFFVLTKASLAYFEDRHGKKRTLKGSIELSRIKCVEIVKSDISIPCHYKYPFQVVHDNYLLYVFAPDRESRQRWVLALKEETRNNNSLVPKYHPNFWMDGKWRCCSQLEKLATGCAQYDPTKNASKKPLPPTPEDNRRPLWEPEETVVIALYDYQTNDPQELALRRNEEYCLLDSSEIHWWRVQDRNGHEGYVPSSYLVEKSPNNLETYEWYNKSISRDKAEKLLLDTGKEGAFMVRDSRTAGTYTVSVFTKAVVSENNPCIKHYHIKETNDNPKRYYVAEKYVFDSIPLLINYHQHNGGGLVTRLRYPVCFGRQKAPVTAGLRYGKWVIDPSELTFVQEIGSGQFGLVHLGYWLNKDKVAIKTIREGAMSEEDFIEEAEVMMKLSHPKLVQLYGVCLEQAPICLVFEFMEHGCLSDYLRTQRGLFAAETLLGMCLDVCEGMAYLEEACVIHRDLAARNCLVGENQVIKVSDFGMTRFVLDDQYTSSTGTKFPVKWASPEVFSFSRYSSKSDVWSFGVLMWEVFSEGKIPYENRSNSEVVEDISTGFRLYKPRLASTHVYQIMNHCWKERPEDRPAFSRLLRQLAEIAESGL

Cytochrome P450 1A2 = Cytochrome P450 1A2 (Homo sapiens, UniProt P05177); assay: Inhibition of human liver microsomes CYP1A2 after 30 mins in presence of NADPH; type: ADME
Mus musculus [22] = assay: Antiarthritic activity in DBA/1 mouse model of collagen-induced arthritis inflammation assessed as protection against fusion of small bones dosed daily and orally beginning on day of primary immunization by microcomputed tomography imaging analysis; type: functional, organism-based
[23] = Aqueous solubility of the compound; type: physicochemical; conditions: aqueous medium
[24] = target: Tyrosine-protein kinase BTK (Mus musculus, UniProt P35991); assay: Inhibition of BTK in mouse whole blood assessed as suppression of BCR/anti-IgM stimulated CD69 surface expression on B cells after 18 hrs by FACS analysis; type: tissue-based
Tyrosine-protein kinase BTK, sequence (P35991 whole entry): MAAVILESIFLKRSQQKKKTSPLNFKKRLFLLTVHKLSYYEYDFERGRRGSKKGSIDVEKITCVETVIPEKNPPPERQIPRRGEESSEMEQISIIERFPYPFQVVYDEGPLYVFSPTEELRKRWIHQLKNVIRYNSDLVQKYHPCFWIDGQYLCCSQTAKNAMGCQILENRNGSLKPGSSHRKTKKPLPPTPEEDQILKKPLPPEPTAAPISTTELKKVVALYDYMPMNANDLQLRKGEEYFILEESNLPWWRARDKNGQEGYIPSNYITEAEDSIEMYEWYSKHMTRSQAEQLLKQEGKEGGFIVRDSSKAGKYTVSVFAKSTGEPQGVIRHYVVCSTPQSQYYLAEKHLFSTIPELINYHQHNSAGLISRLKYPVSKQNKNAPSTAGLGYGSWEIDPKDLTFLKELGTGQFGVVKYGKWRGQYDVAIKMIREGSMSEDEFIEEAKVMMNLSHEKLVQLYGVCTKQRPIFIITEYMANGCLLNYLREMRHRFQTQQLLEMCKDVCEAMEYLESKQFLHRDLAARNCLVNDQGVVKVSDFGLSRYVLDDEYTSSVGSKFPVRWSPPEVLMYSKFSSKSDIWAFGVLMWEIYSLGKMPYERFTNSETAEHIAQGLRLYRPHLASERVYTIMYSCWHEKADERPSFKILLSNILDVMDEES
Summary of the method: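 Mouse whole blood stimulated through the BCR; CD69 on the B-cell surface read by FACS with gating on B cells. IC50 reported as mean ± standard deviation of three determinations.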

[25] = Permeability of the compound at pH 7.4 by PAMPA; type: ADME; conditions: read-out: permeability
Mus musculus [26] = assay: Decrease in anti-KLH IgM titers in chronic Balb/C mouse KLH antibody response model at 5 to 45 mg/kg, po qd administered through oral gavage after 14 days by ELISA; type: functional, organism-based
Summary of the method: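 Chronic KLH challenge model in mice with compound given by mouth. Anti-KLH IgM appears in the first week after challenge. Switching to IgG anti-KLH is evident by day 14.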

[27] = Oral bioavailability in Beagle dog at 2 mg/kg after 0.25 to 48 hrs by LC/MS/MS analysis; type: ADME, organism-based, Canis lupus familiaris; conditions: in vivo
[28] = Oral bioavailability in cynomolgus monkey at 2 mg/kg after 0.25 to 48 hrs by LC/MS/MS analysis; type: ADME, organism-based, Macaca fascicularis; conditions: in vivo
Cytochrome P450 2C9 = Cytochrome P450 2C9 (Homo sapiens, UniProt P11712); assay: Inhibition of human liver microsomes CYP2C9 after 30 mins in presence of NADPH; type: ADME
Cytochrome P450 2C9, sequence (P11712 whole entry): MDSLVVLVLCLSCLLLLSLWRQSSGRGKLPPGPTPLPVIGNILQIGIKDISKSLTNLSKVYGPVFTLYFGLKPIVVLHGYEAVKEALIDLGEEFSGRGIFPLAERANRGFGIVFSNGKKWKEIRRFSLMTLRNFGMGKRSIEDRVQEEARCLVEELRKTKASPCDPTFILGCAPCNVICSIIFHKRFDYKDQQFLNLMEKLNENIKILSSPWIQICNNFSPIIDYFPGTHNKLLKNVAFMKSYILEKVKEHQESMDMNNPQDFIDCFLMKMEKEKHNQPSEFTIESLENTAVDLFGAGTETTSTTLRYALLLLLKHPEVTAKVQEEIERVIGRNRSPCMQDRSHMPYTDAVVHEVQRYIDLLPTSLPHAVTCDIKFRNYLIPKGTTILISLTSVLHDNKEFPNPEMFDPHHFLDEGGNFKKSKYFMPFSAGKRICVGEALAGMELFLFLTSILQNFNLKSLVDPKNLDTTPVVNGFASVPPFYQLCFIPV

Cytochrome P450 2D6 = Cytochrome P450 2D6 (Homo sapiens, UniProt P10635); assay: Inhibition of human liver microsomes CYP2D6 after 30 mins in presence of NADPH; type: ADME
Cytochrome P450 2D6, sequence (P10635 whole entry): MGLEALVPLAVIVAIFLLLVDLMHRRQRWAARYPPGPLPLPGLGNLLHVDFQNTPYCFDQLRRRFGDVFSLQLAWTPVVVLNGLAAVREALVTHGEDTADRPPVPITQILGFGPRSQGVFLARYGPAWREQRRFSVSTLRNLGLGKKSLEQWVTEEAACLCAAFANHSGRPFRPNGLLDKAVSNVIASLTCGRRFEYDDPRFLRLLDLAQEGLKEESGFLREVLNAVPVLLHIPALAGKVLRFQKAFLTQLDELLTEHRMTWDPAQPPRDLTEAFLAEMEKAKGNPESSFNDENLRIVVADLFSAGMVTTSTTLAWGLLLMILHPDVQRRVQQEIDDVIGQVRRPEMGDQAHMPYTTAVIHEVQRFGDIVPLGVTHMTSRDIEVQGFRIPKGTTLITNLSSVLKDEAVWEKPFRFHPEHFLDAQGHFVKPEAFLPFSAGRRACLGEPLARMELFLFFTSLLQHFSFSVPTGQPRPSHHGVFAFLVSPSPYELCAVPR

Mus musculus [29] = assay: Antiarthritic activity in DBA/1 mouse model of collagen-induced arthritis inflammation assessed as presence of smooth bone surface at 20 mg/kg, po dosed daily beginning on day of primary immunization by microcomputed tomography imaging analysis; type: functional, organism-based
[30] = Half life in cynomolgus monkey plasma at 2 mg/kg, iv through bolus administration after 0.167 to 48 hrs by LC/MS/MS analysis; type: ADME, organism-based, Macaca fascicularis
Mus musculus [31] = assay: Antiarthritic activity in DBA/1 mouse model of collagen-induced arthritis inflammation assessed reduction in disease severity dosed daily and orally beginning on day of primary immunization; type: functional, organism-based
[32] = target: Proto-oncogene tyrosine-protein kinase receptor Ret (Homo sapiens, UniProt P07949); assay: Inhibition of partial length human RET expressed in bacterial system
Proto-oncogene tyrosine-protein kinase receptor Ret, sequence (P07949 whole entry): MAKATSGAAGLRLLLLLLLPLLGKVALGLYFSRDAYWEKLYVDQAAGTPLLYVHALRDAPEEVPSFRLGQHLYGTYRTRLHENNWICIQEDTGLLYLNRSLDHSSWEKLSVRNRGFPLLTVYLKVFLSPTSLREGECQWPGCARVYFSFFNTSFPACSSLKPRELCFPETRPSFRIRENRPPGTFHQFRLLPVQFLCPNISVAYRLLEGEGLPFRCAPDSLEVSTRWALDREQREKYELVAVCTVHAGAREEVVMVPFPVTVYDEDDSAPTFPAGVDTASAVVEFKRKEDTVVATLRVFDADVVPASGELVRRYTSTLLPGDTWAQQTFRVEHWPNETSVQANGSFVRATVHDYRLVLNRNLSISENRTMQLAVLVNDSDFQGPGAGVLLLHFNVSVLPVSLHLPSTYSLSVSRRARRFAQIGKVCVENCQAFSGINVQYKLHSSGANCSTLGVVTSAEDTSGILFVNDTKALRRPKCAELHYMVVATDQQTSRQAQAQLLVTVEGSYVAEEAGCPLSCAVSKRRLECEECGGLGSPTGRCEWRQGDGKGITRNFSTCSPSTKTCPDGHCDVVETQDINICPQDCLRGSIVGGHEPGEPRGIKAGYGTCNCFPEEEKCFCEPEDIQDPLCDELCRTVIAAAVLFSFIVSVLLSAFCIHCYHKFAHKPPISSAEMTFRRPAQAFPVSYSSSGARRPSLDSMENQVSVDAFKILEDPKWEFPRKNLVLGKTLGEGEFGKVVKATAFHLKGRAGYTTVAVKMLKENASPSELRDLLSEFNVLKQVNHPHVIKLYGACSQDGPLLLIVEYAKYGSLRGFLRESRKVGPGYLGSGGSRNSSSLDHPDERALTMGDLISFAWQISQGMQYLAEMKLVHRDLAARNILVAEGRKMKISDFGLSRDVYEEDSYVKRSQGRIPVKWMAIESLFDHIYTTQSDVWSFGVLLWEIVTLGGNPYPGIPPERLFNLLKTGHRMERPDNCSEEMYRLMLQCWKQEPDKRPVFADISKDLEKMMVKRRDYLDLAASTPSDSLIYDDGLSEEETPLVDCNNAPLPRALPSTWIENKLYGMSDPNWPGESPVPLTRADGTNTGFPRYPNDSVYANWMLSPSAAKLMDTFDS

[33] = Volume of distribution in steady state in mouse at 2 mg/kg, iv through bolus administration after 0.05 to 24 hrs by LC/MS/MS analysis; type: ADME, organism-based; conditions: in vivo, read-out: Vdss
[34] = Tmax in mouse plasma at 5 mg/kg, administered through oral gavage after 0.25 to 24 hrs by LC/MS/MS analysis; type: ADME, organism-based

**Q.** For `Cc1c(-c2ccc(C(N)=O)c3[nH]c4cc(C(C)(C)O)ccc4c23)cccc1-n1cnc2ccccc2c1=O`, which clearance [1] is on record?
**A.** The clearance was 6.4 mL/min/kg.

**Q.** What about the Activity (Salmonella typhimurium) of the same compound?
**A.** The Activity was “Non-Toxic”.

**Q.** And the AUC [2]?
**A.** The AUC was 21.2 µM·h.

**Q.** And the IC50 [3]?
**A.** The IC50 was 24 nM.

**Q.** What about the Activity (Mus musculus [4]) of the same compound?
**A.** The Activity was “Active”.

**Q.** What about the clearance [5] of the same compound?
**A.** Its clearance is 2.1 mL/min/kg.

**Q.** And the IC50 [6]?
**A.** Its IC50 is 370 nM.

**Q.** What about the Activity (Mus musculus [7]) of the same compound?
**A.** Its Activity is “Dose-dependent effect”.

**Q.** What about the solubility [8] of the same compound?
**A.** Its solubility is 60 µg/mL (≈ 119 µM).

**Q.** What about the Time (Mus musculus [9]) of the same compound?
**A.** The Time was 5 h.

**Q.** What about the Activity (Mus musculus [10]) of the same compound?
**A.** The Activity was 40%.

**Q.** And the Activity (Mus musculus [11])?
**A.** The Activity was “Active”.

**Q.** And the IC50 (Cytochrome P450 3A4)?
**A.** Its IC50 is greater than 40000 nM.

**Q.** And the Vd [12]?
**A.** The Vd was 2.6 L/kg.

**Q.** And the Activity (Mus musculus [13])?
**A.** The Activity was “Active”.

**Q.** What about the Activity (Mus musculus [14]) of the same compound?
**A.** The Activity was “Dose-dependent effect”.

**Q.** What about the Tmax [15] of the same compound?
**A.** Its Tmax is 1.6 h.

**Q.** What about the IC50 [16] of the same compound?
**A.** Its IC50 is 160 nM.

**Q.** And the clearance [17]?
**A.** The clearance was 4.9 mL/min/kg.

**Q.** And the Time (Mus musculus [18])?
**A.** Its Time is 20 h.

**Q.** What about the Cmax [19] of the same compound?
**A.** Its Cmax is 3.8 µM.

**Q.** What about the fraction unbound [20] of the same compound?
**A.** Its fraction unbound is 0.006.

**Q.** And the IC50 [21]?
**A.** The IC50 was 96 nM.

**Q.** And the IC50 (Cytochrome P450 1A2)?
**A.** The IC50 was greater than 40000 nM.

**Q.** What about the Activity (Mus musculus [22]) of the same compound?
**A.** Its Activity is “Dose-dependent effect”.

**Q.** What about the solubility [23] of the same compound?
**A.** Its solubility is less than 1 µg/mL.

**Q.** And the IC50 [24]?
**A.** Its IC50 is 2060 nM.

**Q.** What about the Papp [25] of the same compound?
**A.** Its Papp is 102 ×10⁻⁶ cm/s.

**Q.** And the Activity (Mus musculus [26])?
**A.** The Activity was “Active”.

**Q.** What about the bioavailability [27] of the same compound?
**A.** The bioavailability was 100%.

**Q.** And the bioavailability [28]?
**A.** The bioavailability was 100%.

**Q.** What about the IC50 (Cytochrome P450 2C9) of the same compound?
**A.** The IC50 was greater than 8000 nM.

**Q.** What about the IC50 (Cytochrome P450 2D6) of the same compound?
**A.** The IC50 was greater than 40000 nM.

**Q.** What about the Activity (Mus musculus [29]) of the same compound?
**A.** The Activity was “Active”.

**Q.** What about the half-life [30] of the same compound?
**A.** The half-life was 10.6 h.

**Q.** What about the Activity (Mus musculus [31]) of the same compound?
**A.** Its Activity is “Dose-dependent effect”.

**Q.** And the IC50 [32]?
**A.** Its IC50 is 110 nM.

**Q.** What about the Vd [33] of the same compound?
**A.** Its Vd is 1.7 L/kg.

**Q.** And the Tmax [34]?
**A.** Its Tmax is 3 h.
